Data reported in ChEMBL document CHEMBL1134398, “Synthesis, structure-activity relationships, and pharmacokinetic profiles of nonpeptidic difluoromethylene ketones as novel inhibitors of human chymase” (J Med Chem, 2001).
Each block holds one compound with its values, some of them ahead of it. The source made the active and inactive calls. The rule behind the calls is not given here.

What was measured:
[1] = target: T1, Chymase (Homo sapiens, UniProt P23946); test: In vitro inhibitory activity was determined against human heart chymase
T1 sequence (P23946 whole entry): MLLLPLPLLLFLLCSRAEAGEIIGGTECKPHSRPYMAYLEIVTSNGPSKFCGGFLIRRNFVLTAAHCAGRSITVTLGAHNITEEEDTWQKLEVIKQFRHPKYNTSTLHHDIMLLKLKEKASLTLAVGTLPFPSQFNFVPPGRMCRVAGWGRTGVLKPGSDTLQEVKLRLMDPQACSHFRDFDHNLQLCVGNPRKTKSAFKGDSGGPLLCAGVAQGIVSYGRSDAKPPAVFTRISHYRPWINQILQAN

[2] = The selectivity was determined for chymotrypsin to that of chymase
[3] = (§1) Steady state volume of distribution was determined; assay type: ADME, organism-based, Canis lupus familiaris; settings: dog, in vivo; read-out: Vdss
Summary of the method: (§2)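 Male Sprague–Dawley rats (204–222 g) and male beagles (11.4–12.5 kg), n=3 each, fasted 18 h before and 4 h after dosing. Plasma sampled up to 24 h, quantified by LC–MS/MS with internal standard. AUC 0–infinity.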

[4] = as §1; assay type: ADME, organism-based; settings: rat, in vivo; read-out: Vdss; summary of the method: as §2
[5] = Pharmacokinetic parameter AUC after intravenous administration to dogs; assay type: ADME, organism-based, Canis lupus familiaris; settings: dog, in vivo; summary of the method: as §2
[6] = Pharmacokinetic parameter AUC after oral administration to dogs; assay type: ADME, organism-based, Canis lupus familiaris; settings: dog, in vivo
Summary of the method: (§3)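 10 mg/kg by gavage to fasted male rats (suspension 10 mg/mL, 0.5% HPMC) or male beagles (solution 2.5 mg/mL, DMSO–PEG-400–1 M HCl–saline 2:38:10:50), n=3. Plasma sampled up to 24 h, assayed by LC–MS/MS. Cmax and Tmax taken from measured values. BA = (AUCpo×dose iv)/(AUCiv×dose po)×100, using 1 mg/kg iv.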

[7] = Plasma administration to rats; assay type: ADME, organism-based; settings: rat; summary of the method: as §2
[8] = Bioavailability administered orally at a dose of 10 mg/kg to dogs; assay type: ADME, organism-based, Canis lupus familiaris; settings: dog, in vivo, po, read-out: BA; summary of the method: as §3
[9] = Time to reach Cmax after oral administration to dogs; assay type: ADME, organism-based, Canis lupus familiaris; settings: dog, in vivo; summary of the method: as §3
[10] = Maximum plasma concentration after oral administration to rats; assay type: ADME, organism-based; parameters: route oral; settings: rat; summary of the method: as §3
[11] = Time to reach Cmax after oral administration to rats; assay type: ADME, organism-based; settings: rat, in vivo; summary of the method: as §3
[12] = Half life was evaluated after intravenous administration to dogs; assay type: ADME, organism-based, Canis lupus familiaris; settings: dog, in vivo; summary of the method: as §2
[13] = Plasma administration to dogs; assay type: ADME, organism-based, Canis lupus familiaris; settings: dog; summary of the method: as §2
[14] = Pharmacokinetic parameter AUC after intravenous administration to rats; assay type: ADME, organism-based; settings: rat, in vivo; summary of the method: as §2
[15] = Pharmacokinetic parameter AUC after oral administration to rats; assay type: ADME, organism-based; settings: rat, in vivo; summary of the method: as §3
[16] = Bioavailability administered orally at a dose of 10 mg/kg to rats; assay type: ADME, organism-based; settings: rat, in vivo, po, read-out: BA; summary of the method: as §3
[17] = Maximum plasma concentration after oral administration to dogs at a dose of 10 mg/kg; assay type: ADME, organism-based, Canis lupus familiaris; parameters: dose 10 mg/kg, route oral; settings: dog; summary of the method: as §3
[18] = target: Angiotensin-converting enzyme (Homo sapiens) (UniProt P12821); test: Inhibitory activity against human angiotensin I converting enzyme (10 uM); No inhibition
[19] = target: T2, Neutrophil elastase (Homo sapiens) (UniProt P08246); test: Inhibitory activity against human leukocyte elastase (10 uM); No inhibition
T2 sequence (whole entry): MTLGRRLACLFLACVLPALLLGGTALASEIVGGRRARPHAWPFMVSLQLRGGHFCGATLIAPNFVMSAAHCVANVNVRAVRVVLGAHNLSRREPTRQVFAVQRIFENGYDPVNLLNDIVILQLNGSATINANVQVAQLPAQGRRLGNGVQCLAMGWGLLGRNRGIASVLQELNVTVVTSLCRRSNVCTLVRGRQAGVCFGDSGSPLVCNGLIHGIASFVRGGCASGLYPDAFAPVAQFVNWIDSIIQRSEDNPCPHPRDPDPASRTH

[20] = target: T3, Cathepsin G (Homo sapiens, UniProt P08311); test: Inhibitory activity against human cathepsin G
T3 sequence (P08311 whole entry): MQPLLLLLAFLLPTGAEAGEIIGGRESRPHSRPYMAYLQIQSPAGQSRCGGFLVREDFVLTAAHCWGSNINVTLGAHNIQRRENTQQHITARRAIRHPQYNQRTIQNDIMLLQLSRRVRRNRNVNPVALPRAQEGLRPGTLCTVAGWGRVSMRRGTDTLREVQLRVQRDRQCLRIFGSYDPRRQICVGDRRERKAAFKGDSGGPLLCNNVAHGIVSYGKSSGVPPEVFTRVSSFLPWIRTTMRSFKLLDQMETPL
Summary of the method: (§4)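 Chymotrypsin-type assay: purified enzyme hydrolyzes succinyl-Ala-Ala-Pro-Phe-p-nitroanilide, with p-nitroaniline release followed at 405 nm. Ki derived, as means ± SEM of three independent experiments. Human heart chymase was a purified preparation.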

[21] = target: T4, Mast cell protease 9 (Mus musculus, UniProt O35164); test: Inhibitory activity against mouse peritoneal chymase; summary of the method: as §4
T4 sequence (O35164 whole entry): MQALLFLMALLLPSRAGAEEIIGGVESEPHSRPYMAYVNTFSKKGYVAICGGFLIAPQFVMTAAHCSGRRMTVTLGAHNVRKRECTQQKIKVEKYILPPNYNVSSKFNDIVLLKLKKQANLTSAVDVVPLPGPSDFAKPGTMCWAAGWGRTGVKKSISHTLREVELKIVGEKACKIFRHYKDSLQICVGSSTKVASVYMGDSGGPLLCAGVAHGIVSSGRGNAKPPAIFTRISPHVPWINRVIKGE

[22] = target: Prothrombin (Homo sapiens) (UniProt P00734); test: Inhibitory activity against human plasma thrombin (10 uM); No inhibition; assay type: cell-free
[23] = Half life was evaluated after intravenous administration to rats; assay type: ADME, organism-based; settings: rat, in vivo; summary of the method: as §2

Angiotensin-converting enzyme (Homo sapiens), sequence (P12821 whole entry): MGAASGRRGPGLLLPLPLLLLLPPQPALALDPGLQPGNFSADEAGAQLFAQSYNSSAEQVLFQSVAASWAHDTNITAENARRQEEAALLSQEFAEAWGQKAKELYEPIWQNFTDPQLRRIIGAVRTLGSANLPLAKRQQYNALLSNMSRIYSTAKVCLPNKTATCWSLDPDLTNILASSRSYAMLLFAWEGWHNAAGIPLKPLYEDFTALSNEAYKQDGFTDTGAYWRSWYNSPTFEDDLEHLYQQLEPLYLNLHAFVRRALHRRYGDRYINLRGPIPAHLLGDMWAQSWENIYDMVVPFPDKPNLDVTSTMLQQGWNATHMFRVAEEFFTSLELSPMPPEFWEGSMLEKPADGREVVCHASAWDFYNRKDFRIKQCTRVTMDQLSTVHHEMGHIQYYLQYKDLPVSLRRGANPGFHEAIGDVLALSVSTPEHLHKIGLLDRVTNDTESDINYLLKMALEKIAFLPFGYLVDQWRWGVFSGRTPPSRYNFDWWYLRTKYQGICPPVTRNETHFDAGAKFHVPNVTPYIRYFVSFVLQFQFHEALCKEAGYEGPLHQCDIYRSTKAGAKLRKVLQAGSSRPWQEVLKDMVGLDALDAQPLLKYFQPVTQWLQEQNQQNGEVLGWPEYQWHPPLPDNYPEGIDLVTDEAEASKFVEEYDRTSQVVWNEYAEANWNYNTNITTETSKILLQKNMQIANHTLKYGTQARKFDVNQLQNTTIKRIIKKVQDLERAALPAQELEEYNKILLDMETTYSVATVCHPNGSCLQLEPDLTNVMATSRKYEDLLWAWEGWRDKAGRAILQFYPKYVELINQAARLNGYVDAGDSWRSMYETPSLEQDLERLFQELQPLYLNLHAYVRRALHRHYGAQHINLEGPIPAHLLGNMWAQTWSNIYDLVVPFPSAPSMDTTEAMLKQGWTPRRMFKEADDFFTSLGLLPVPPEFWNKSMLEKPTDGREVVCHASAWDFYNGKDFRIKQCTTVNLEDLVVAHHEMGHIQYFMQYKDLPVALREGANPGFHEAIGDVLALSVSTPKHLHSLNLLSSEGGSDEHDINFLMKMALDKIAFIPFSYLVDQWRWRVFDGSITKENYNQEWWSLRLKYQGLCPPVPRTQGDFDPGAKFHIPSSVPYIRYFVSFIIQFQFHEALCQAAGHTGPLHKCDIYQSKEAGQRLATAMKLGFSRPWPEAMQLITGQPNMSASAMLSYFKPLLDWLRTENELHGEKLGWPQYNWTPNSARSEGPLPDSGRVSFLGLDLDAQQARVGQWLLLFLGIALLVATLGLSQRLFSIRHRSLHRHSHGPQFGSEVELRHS

SMILES: CCN(CC)C(=O)CCNC(=O)C(F)(F)C(=O)C(Cc1ccccc1)NC(=O)Cn1c(-c2cccc(C)c2)ncc(N)c1=O (stereo unspecified)
Ki [1]: 33.7 nM

SMILES: Cc1cccc(-c2ncc(N)c(=O)n2CC(=O)NC(Cc2ccccc2)C(=O)C(F)(F)F)c1 (stereo unspecified)
Ki [1]: 50.6 nM

SMILES: Nc1cnc(-c2ccc(F)cc2)n(CC(=O)NC(Cc2ccccc2)C(=O)C(F)(F)C(=O)NCc2ccccc2)c1=O (stereo unspecified)
Ki [1]: 440 nM
Selectivity [2]: 7.45

SMILES: Cc1cccc(-c2ncc(N)c(=O)n2CC(=O)NC(Cc2ccccc2)C(=O)C(F)(F)C(=O)NCC(=O)N2CCCCC2)c1 (stereo unspecified)
Ki [1]: 10.2 nM

SMILES: Nc1cnc(-c2cccc(F)c2)n(CC(=O)NC(Cc2ccccc2)C(=O)C(F)(F)C(=O)NCc2ccccc2)c1=O (stereo unspecified)
Ki [1]: 15.7 nM

SMILES: CCOC(=O)C(F)(F)C(=O)C(Cc1ccccc1)NC(=O)Cn1c(-c2cccc(C)c2)ncc(N)c1=O (stereo unspecified)
Ki [1]: > 10000 nM

SMILES: Cc1cccc(-c2ncc(N)c(=O)n2CC(=O)NC(Cc2ccccc2)C(=O)C(F)(F)C(=O)NCc2cccnc2)c1 (stereo unspecified)
Ki [1]: 28.9 nM

SMILES: Nc1cnc(-c2cccnc2)n(CC(=O)NC(Cc2ccccc2)C(=O)C(F)(F)C(=O)NCc2ccccc2)c1=O (stereo unspecified)
Ki [1]: 74.3 nM

SMILES: Cc1cccc(-c2ncc(N)c(=O)n2CC(=O)NC(Cc2ccccc2)C(=O)C(F)(F)C(=O)NCc2ccccc2)c1 (stereo unspecified)
Ki [1]: 16.9 nM
Selectivity [2]: 114

SMILES: Cc1cccc(-c2ncc(N)c(=O)n2CC(=O)NC(Cc2ccccc2)C(=O)C(F)(F)C(=O)NCC(=O)N2CCCCCC2)c1 (stereo unspecified)
Ki [1]: 3.56 nM

SMILES: Nc1cnc(-c2ccccc2)n(CC(=O)NC(Cc2ccccc2)C(=O)C(F)(F)C(=O)NCc2ccccc2)c1=O (stereo unspecified)
Ki [1]: 32.5 nM

SMILES: Cc1cccc(-c2ncc(N)c(=O)n2CC(=O)NC(Cc2ccccc2)C(=O)C(F)(F)C(=O)Nc2ccc(C(=O)O)cc2)c1 (stereo unspecified)
Ki [1]: 16.6 nM

SMILES: Cc1cccc(-c2ncc(N)c(=O)n2CC(=O)NC(Cc2ccccc2)C(=O)C(F)(F)C(=O)Nc2cccc(C(=O)O)c2)c1 (stereo unspecified)
Ki [1]: 9.7 nM

SMILES: Nc1cnc(-c2ccncc2)n(CC(=O)NC(Cc2ccccc2)C(=O)C(F)(F)C(=O)NCc2ccccc2)c1=O (stereo unspecified)
Ki [1]: 84.7 nM

SMILES: Cc1cccc(-c2ncc(N)c(=O)n2CC(=O)NC(Cc2ccccc2)C(=O)C(F)(F)C(=O)N(C)C)c1 (stereo unspecified)
Ki [1]: 489 nM

SMILES: Nc1cnc(-c2cccc(Cl)c2)n(CC(=O)NC(Cc2ccccc2)C(=O)C(F)(F)C(=O)NCc2ccccc2)c1=O (stereo unspecified)
Vd [3]: 0.257 L/kg
Vd [4]: 0.369 L/kg
AUC [5]: 5720 ng·h/mL
AUC [6]: 18500 ng·h/mL
clearance [7]: 2.28 mL/min/kg
bioavailability [8]: 32%
Tmax [9]: 0.7 h
Cmax [10]: 1520 ng/mL
Tmax [11]: 1.3 h
half-life [12]: 1.4 h
clearance [13]: 3.25 mL/min/kg
AUC [14]: 7330 ng·h/mL
AUC [15]: 12100 ng·h/mL
bioavailability [16]: 17%
Cmax [17]: 7320 ng/mL
NI [18]: inactive
NI [19]: inactive
Ki [20]: 1390 nM
Ki [21]: 1260 nM
NI [22]: inactive
half-life [23]: 2.1 h

SMILES: COc1cccc(-c2ncc(N)c(=O)n2CC(=O)NC(Cc2ccccc2)C(=O)C(F)(F)C(=O)NCc2ccccc2)c1 (stereo unspecified)
Ki [1]: 13.8 nM

SMILES: Cc1cccc(-c2ncc(N)c(=O)n2CC(=O)NC(Cc2ccccc2)C(=O)C(F)(F)C(N)=O)c1 (stereo unspecified)
Ki [1]: 13.3 nM

Continued, values first:

Ki [1]: 90.7 nM
SMILES: CNC(=O)C(F)(F)C(=O)C(Cc1ccccc1)NC(=O)Cn1c(-c2cccc(C)c2)ncc(N)c1=O (stereo unspecified)

Ki [1]: 7.71 nM
SMILES: CCNC(=O)CNC(=O)C(F)(F)C(=O)C(Cc1ccccc1)NC(=O)Cn1c(-c2cccc(C)c2)ncc(N)c1=O (stereo unspecified)

Ki [1]: 23 nM
Selectivity [2]: 62.2
SMILES: Cc1cccc(-c2ncc(N)c(=O)n2CC(=O)NC(Cc2ccccc2)C(=O)C(F)(F)C(=O)NCCC(=O)O)c1 (stereo unspecified)

Ki [1]: 18.5 nM
SMILES: CCCCCNC(=O)C(F)(F)C(=O)C(Cc1ccccc1)NC(=O)Cn1c(-c2cccc(C)c2)ncc(N)c1=O (stereo unspecified)

Ki [1]: 9.32 nM
SMILES: CCN(CC)C(=O)CNC(=O)C(F)(F)C(=O)C(Cc1ccccc1)NC(=O)Cn1c(-c2cccc(C)c2)ncc(N)c1=O (stereo unspecified)

Ki [1]: 12 nM
Selectivity [2]: 120
SMILES: Cc1cccc(-c2ncc(N)c(=O)n2CC(=O)NC(Cc2ccccc2)C(=O)C(F)(F)C(=O)NCC(N)=O)c1 (stereo unspecified)

Ki [1]: > 10000 nM
SMILES: Cc1cccc(-c2ncc(N)c(=O)n2CC(=O)NC(Cc2ccccc2)C(=O)C(F)(F)C(=O)O)c1 (stereo unspecified)

Ki [1]: 16.9 nM
SMILES: Cc1cccc(-c2ncc(N)c(=O)n2CC(=O)NC(Cc2ccccc2)C(=O)C(F)(F)C(=O)NCC(=O)O)c1 (stereo unspecified)

Ki [1]: 10.2 nM
SMILES: COC(=O)CNC(=O)C(F)(F)C(=O)C(Cc1ccccc1)NC(=O)Cn1c(-c2cccc(C)c2)ncc(N)c1=O (stereo unspecified)
